Counter-ions that a name gives are not always drawn. Like-named read-outs stand apart in the source and are kept apart here.
Experiments:
[1] = test system: gadoxetate-induced MRI liver enhancement; settings: rats, cited from earlier work; for maximum hepatic MRI signal enhancement by gadoxetate: administration of OATP inhibitors
[2] = Gadopentetate DCE-MRI estimation of volume fraction of extracellular space; type: in vivo, rat; settings: gadopentetate 100 µmol/kg i.v., five rats, haematocrit 0.45, mean ± SEM
Summary of the method: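 Healthy rats (282 ± 9 g). IntraGate FLASH DCE-MRI: ten 2 mm slices, TR 60.3 ms, TE 1.4 ms, flip 30°, 1 min/volume. Contrast given by tail-vein pump (5 ml/min) 5 min after acquisition start; acquisition continuous for 45 min. ve taken as the tissue/plasma AUC ratio, with plasma concentration equal to whole-blood concentration/(1 − Hct). Isoflurane overdose afterwards.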

[3] = 4.7 T, plasma value assumed for liver and spleen; cited from earlier work
rat Bsep (rBsep) = target: T1, rat Bsep (rBsep) (Rattus norvegicus, UniProt O70127); test: Inhibition of [3H]-taurocholate uptake into rBsep membrane vesicles; type: biochemical; settings: read-out: IC50, [3H]-taurocholate uptake into vesicles expressing rBsep; geometric mean, 95% CL 109.8–153.2, n = 5
T1 sequence (O70127 1-1321): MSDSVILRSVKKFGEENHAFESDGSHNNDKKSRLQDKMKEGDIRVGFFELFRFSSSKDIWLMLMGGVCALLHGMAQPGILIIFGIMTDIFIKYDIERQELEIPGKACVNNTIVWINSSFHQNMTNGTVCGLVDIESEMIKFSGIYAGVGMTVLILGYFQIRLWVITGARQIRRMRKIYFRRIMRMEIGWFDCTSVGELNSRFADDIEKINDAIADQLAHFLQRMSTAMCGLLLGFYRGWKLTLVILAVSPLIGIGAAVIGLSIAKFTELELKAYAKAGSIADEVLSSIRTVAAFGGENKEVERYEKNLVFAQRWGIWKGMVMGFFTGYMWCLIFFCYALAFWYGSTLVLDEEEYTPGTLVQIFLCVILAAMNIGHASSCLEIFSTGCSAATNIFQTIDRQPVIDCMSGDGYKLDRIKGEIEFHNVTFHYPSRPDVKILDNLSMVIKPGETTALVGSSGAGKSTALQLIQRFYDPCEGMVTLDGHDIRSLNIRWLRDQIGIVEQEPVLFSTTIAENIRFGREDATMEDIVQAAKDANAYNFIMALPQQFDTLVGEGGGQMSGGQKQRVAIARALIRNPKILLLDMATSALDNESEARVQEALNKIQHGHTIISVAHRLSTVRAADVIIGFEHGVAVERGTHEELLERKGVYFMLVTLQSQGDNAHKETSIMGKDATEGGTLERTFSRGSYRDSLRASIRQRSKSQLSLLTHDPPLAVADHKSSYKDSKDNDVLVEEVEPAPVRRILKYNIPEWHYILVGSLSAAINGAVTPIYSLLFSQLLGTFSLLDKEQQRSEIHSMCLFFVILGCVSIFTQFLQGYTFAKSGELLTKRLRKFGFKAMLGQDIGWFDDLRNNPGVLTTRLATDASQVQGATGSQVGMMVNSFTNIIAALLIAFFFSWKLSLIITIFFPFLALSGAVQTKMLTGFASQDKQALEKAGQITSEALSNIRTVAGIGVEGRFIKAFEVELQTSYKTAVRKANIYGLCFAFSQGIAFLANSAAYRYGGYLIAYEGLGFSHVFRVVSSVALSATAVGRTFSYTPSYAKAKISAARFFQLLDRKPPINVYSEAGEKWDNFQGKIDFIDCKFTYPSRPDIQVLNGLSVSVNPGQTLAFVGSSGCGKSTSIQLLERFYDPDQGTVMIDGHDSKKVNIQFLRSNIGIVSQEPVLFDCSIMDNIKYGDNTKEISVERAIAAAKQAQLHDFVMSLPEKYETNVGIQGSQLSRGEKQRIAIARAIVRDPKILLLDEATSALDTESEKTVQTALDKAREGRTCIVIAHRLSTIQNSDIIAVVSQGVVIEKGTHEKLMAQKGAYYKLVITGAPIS

rat Mrp2 (rMrp2) = rat Mrp2 (rMrp2) (Rattus norvegicus, UniProt Q63120); test: Inhibition of CDF uptake into rMrp2 membrane vesicles; type: biochemical; settings: read-out: IC50, CDF uptake into vesicles expressing Mrp2; geometric mean, 95% CL 58.2–80.7, n = 4
Sequence of rat Mrp2 (rMrp2) (Q63120 whole entry): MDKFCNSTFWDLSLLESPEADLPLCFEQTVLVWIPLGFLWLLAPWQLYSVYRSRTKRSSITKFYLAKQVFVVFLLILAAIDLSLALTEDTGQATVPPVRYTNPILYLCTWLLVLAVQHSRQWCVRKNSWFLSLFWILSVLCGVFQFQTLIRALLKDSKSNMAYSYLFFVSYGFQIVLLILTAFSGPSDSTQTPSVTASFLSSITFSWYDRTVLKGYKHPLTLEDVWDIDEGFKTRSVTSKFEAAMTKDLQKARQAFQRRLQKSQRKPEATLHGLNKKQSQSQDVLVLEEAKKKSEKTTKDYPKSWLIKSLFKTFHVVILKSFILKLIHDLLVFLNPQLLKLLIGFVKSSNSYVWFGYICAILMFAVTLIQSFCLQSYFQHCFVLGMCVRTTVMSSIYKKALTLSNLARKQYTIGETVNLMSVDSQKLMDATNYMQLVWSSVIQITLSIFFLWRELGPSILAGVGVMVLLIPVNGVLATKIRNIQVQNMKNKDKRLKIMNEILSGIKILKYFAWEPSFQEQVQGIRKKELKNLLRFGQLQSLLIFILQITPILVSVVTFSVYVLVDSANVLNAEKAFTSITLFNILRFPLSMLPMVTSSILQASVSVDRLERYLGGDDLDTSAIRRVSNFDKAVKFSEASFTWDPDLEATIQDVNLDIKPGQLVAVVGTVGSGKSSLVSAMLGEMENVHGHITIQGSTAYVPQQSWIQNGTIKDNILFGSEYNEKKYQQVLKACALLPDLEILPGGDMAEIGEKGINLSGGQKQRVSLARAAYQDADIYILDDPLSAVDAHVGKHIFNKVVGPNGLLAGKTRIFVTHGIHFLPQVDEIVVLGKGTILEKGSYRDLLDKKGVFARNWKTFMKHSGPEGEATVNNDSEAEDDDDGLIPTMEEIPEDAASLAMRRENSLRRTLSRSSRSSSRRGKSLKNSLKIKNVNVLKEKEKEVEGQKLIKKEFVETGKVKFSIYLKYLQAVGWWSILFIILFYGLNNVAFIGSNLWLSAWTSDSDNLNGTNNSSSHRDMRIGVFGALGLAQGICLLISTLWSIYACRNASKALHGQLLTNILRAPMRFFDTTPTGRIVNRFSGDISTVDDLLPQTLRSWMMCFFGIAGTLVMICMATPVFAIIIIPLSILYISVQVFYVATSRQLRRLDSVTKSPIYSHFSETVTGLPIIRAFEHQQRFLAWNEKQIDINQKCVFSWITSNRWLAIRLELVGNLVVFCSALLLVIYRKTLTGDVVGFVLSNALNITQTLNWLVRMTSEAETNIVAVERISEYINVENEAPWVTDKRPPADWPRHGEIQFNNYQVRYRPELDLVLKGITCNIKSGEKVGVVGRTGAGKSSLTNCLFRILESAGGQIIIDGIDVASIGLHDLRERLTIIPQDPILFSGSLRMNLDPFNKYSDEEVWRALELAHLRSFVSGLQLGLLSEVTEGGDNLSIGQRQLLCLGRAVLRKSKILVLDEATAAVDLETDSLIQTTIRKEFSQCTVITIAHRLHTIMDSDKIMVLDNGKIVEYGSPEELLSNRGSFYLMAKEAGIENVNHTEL

[4] = test system: hepatic uptake and biliary excretion of gadoxetate; type: in vivo, rat; settings: for Vmax, gadoxetate efflux into bile / k1, rate of gadoxetate uptake into the hepatocyte: mean ± SEM
Summary of the method: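 Rats (298 ± 26 g), six per group, got vehicle (water, 0.5% w/v HPMC/0.1% w/v polysorbate 80) or suspended compound by oral gavage (20–2000 mg/kg). Anaesthetised 30 min post-dose; DCE-MRI began 60 min post-dose, gadoxetate given by tail-vein pump at t = 5 min, acquisition run to 60 min (1 min/volume). Hepatocyte signal derived from liver and spleen signals using extracellular fraction; k1, Vmax, KM fitted by least-squares per dose group.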

[5] = Plasma chemistry analysis after CKA; type: in vivo, rat
liver = test: Liver pathology analysis; type: in vivo; settings: CKA 20, 200 or 500 mg/kg oral, rat
[6] = rats; cited from earlier work
[7] = humans; cited from earlier work
[8] = test system: relative liver MRI signal enhancement; settings: healthy volunteers; cited from earlier work
[9] = CKA 20 mg/kg oral, rat, gadoxetate 25 µmol/kg i.v.
[10] = CKA 200 mg/kg oral, rat, gadoxetate 25 µmol/kg i.v.
[11] = CKA 500 mg/kg oral, rat, gadoxetate 25 µmol/kg i.v.
[12] = CKA 2000 mg/kg oral, rat, gadoxetate 25 µmol/kg i.v.
[13] = gadoxetate 25 µmol/kg i.v. in rats given vehicle only (no CKA)

In the case of `CC(C)NCC(O)COc1cccc2ccccc12` (stereo not shown) [propranolol hydrochloride], the “maximum hepatic MRI signal enhancement by gadoxetate” value [1] is given as “reduction”.

In the case of `O=C1OC(c2ccc(O)c(S(=O)(=O)O)c2)(c2ccc(O)c(S(=O)(=O)O)c2)c2c(Br)c(Br)c(Br)c(Br)c21` [bromosulfophthalein], the “maximum hepatic MRI signal enhancement by gadoxetate” value [1] is listed as “reduction”.

In the case of `N.N.[Cl][Pt][Cl]` [cisplatin], the “maximum hepatic MRI signal enhancement by gadoxetate” value [1] is given as “reduction”.

In the case of `CO[C@H]1/C=C/O[C@@]2(C)Oc3c(C)c(O)c4c(O)c(c(/C=N/N5CCN(C)CC5)c(O)c4c3C2=O)NC(=O)/C(C)=C\C=C\[C@H](C)[C@H](O)[C@@H](C)[C@@H](O)[C@@H](C)[C@H](OC(C)=O)[C@@H]1C` [rifampicin], the “maximum hepatic MRI signal enhancement by gadoxetate” value [1] is given as “reduction”.

In the case of `O=C([O-])CN(CCN(CC(=O)[O-])CC(=O)O)CCN(CC(=O)[O-])CC(=O)O.[Gd+3]` [gadopentetate], the “liver fractional extracellular space (AUC ratio tissue/plasma)” value [2] is listed as 0.23 ± 0.02, the “spleen fractional extracellular space (AUC ratio tissue/plasma)” value [2] is listed as 0.43 ± 0.02 and the “relaxivity r1” value [3] is listed as 3.8 s⁻¹ mM⁻¹.

In the case of `CO[C@H]1/C=C/O[C@@]2(C)Oc3c(C)c(O)c4c(O)c(cc(O)c4c3C2=O)NC(=O)/C(C)=C\C=C\[C@H](C)[C@H](O)[C@@H](C)[C@@H](O)[C@@H](C)[C@H](OC(C)=O)[C@@H]1C` [rifamycin], the “maximum hepatic MRI signal enhancement by gadoxetate” value [1] is listed as “reduction”.

With `O=C(O)c1cc2cc(O)ccc2n1Cc1ccc(Cl)c(C(F)(F)F)c1` [CKA, 1-(4-chloro-3-trifluoromethyl-benzyl)-5-hydroxy-1-H-indole-2-carboxylic acid] the IC50 (rat Bsep (rBsep)) was 130 µM, the IC50 (rat Mrp2 (rMrp2)) was 68.5 µM and the “effect on the kinetic parameters k1, Vmax and KM of gadoxetate” value ([4]; CKA 20 mg/kg oral, compared with vehicle) was “no significant effect”. The “Vmax, gadoxetate efflux into bile” value [4, 9] was 2.9 ± 0.4 µmol/s, the “k1, rate of gadoxetate uptake into the hepatocyte” value (“k1, rate” below) [4, 9] was 26.1 ± 3.3 µmol/s and the “Vmax, gadoxetate efflux into bile” value [4, 10] was 0.6 ± 0.2 µmol/s. The “k1, rate” value [4, 10] was 6.6 ± 1.9 µmol/s, the “gadoxetate enhancement of the bowel (images)” value ([4]; CKA 500 mg/kg oral) was “no enhancement” and the “Vmax, gadoxetate efflux into bile” value [4, 11] was 0.1 ± 0.1 µmol/s. The “k1, rate” value [4, 11] was 1.7 ± 0.4 µmol/s, the “Vmax, gadoxetate efflux into bile” value [4, 12] was 0.1 ± 0.1 µmol/s and the “k1, rate” value [4, 12] was 1.2 ± 0.2 µmol/s. The “rate of gadoxetate uptake into the liver and clearance from the liver into the GI tract (images)” value ([4]; CKA 200 and 500 mg/kg oral, compared with vehicle) was “marked and dose-dependent reduction”, the plasma bile acids ([5]; CKA 20-2000 mg/kg oral, rat) was “marked dose-dependent increases” and the plasma total bilirubin ([5]; CKA 20-2000 mg/kg oral, rat) was “marked dose-dependent increases”. For the same compound, the “plasma ALT levels” value ([5]; CKA 20-2000 mg/kg oral, rat, most evident at 500 and 2000 mg/kg) was “dose-related increase”, the “plasma ALT value” ([5]; single animal with necrosis, CKA 2000 mg/kg) was 344 IU/l and the “liver histology (H&E liver sections)” value (liver) was “no histological features indicative of drug-induced hepatotoxicity”.

For `C=CC1=C(C)/C(=C/c2[nH]c(Cc3[nH]c(/C=C4\NC(=O)C(C)=C4C=C)c(C)c3CCC(=O)O)c(CCC(=O)O)c2C)NC1=O` [bilirubin], the “maximum hepatic MRI signal enhancement by gadoxetate” value [1] is given as “reduction”.

For `CCOc1ccc(C[C@@H](CN(CCN(CC(=O)[O-])CC(=O)[O-])CC(=O)[O-])N(CC(=O)[O-])CC(=O)[O-])cc1.[Gd+3].[H+].[H+]` [gadoxetate], the “Vmax, gadoxetate efflux into bile” value [4, 13] is given as 2.9 ± 0.3 µmol/s, the “k1, rate” value [4, 13] is given as 29.4 ± 3.0 µmol/s and the “gadoxetate clearance, biliary” value [6] is given as 70%. For the same compound, the “gadoxetate clearance, renal” value [6] was 30%, the “excreted via each route (biliary, renal)” value [7] was 50% and the “relaxivity r1” value [3] was 5.9 s⁻¹ mM⁻¹.

For `CC[C@H]1OC(=O)[C@H](C)[C@@H](O[C@H]2C[C@@](C)(OC)[C@@H](O)[C@H](C)O2)[C@H](C)[C@@H](O[C@@H]2O[C@H](C)C[C@H](N(C)C)[C@H]2O)[C@](C)(O)C[C@@H](C)C(=O)[C@H](C)[C@@H](O)[C@]1(C)O` [erythromycin], the “relative liver MRI signal enhancement versus control subjects” value [8] is given as “did not show a statistically significant difference”.

For `COc1cccc2c1C(=O)c1c(O)c3c(c(O)c1C2=O)C[C@@](O)(C(=O)CO)C[C@@H]3O[C@H]1C[C@H](N)[C@H](O)[C@H](C)O1` [doxorubicin hydrochloride], the “maximum hepatic MRI signal enhancement by gadoxetate” value [1] is given as “reduction”.

In the case of `C[C@]12CC[C@@H]3c4ccc(O)cc4CC[C@H]3[C@@H]1CC[C@@H]2O[C@@H]1O[C@H](C(=O)O)[C@@H](O)[C@H](O)[C@H]1O` [estradiol 17-β-D-glucuronide], the “gadoxetate-induced MRI liver enhancement” value ([1]; single administration) is listed as “transiently prolonged”.

For `C[C@]12C=CC(=O)C=C1CC[C@@H]1[C@@H]2[C@@H](O)C[C@@]2(C)[C@H]1CC[C@]2(O)C(=O)CO` [prednisolone], the “maximum hepatic MRI signal enhancement by gadoxetate” value [1] is given as “reduction”.

— publication PMC3817526 (Nmr in Biomedicine, 2013)
